# LMPTP block = LMPTP (human) inhibition; recombinant LMPTP-A, OMFP fluorogenic substrate, fluorescence intensity; inhibition, % at 20 µM; hit rate 0.22% among 360,000; AID 651560;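 active means compounds that cut the enzyme signal by at least half of the control window in the single-dose screen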;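 further: plate controls were DMSO wells with enzyme plus substrate for no effect and substrate without enzyme for full effect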
# Target sequence (P24666 whole entry, looked up): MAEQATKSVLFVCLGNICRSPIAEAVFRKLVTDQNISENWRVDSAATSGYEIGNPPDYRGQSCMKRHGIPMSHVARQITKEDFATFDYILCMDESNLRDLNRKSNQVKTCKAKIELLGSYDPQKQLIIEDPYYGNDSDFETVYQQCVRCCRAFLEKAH
#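 Test system: LMPTP-A phosphatase enzyme; input: 0.625 nM LMPTP-A final; reagent: OMFP substrate, 400 µM final; compound dosing: 20 µM single dose, 3% DMSO; incubation: 50 min dark incubation at room temperature; measured by: endpoint fluorescence intensity from OMFP dephosphorylation; measure: % inhibition relative to no-enzyme and uninhibited control wells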
# SUMO1 PPI mod = alters human SUMO1 binding to SIM partners; SUMO1 binding to a labelled peptide, TR-FRET, 1 h; inhibition, % at 20 µM; hit rate 0.33% among 360,000; in the data active means inhibition above about 37%
# Target sequence (P63165 whole entry, looked up): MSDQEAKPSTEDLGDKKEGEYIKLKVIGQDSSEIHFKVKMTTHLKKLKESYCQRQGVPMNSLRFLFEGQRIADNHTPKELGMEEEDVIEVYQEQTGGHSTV
# STEP inh = inhibitors of human striatal-enriched phosphatase STEP; P54829; recombinant STEP, OMFP fluorogenic substrate, fluorescence; inhibition, % at 20 µM; hit rate 0.25% among 360,000; AID 588621;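 active means inhibition at 20 µM, scaled per plate between control wells, above about 37%, limit read from the data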;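 further: 0% = DMSO with enzyme and substrate and 100% = substrate only without enzyme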
#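 material = STEP tyrosine phosphatase | reagent = fluorogenic phosphatase substrate OMFP at 25 µM final | doses = single compound dose of 20 µM, 1% DMSO final | schedule = 20 min reaction, room temperature, in the dark | measured by = fluorescence, 480/540 nm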
# Scp-1 inhibitor = blocks human Scp-1 phosphatase activity. inhibition, % at 20 µM. Q9GZU7. hit rate 0.88% among 340,000. AID 493091. Recombinant Scp1, phosphopeptide, malachite green phosphate absorbance;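 active means inhibition above about 50% at 20 µM, limit read from the data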;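 further: plate controls were DMSO wells with enzyme for no effect and wells lacking enzyme for full effect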
# Target sequence (Q9GZU7 76-261 limits assumed): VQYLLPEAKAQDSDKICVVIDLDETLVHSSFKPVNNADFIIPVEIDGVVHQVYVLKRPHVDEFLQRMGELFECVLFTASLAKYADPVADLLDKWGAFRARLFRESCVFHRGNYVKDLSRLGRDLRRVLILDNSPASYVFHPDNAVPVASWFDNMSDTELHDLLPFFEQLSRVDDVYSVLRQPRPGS
#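 Material – SCP-1 phosphatase catalytic domain, residues 76-261 · Buffer or medium – Acidic Tris acetate buffer with magnesium and detergent · Also added – Phospho 17-mer peptide substrate · Compound – single 20 µM dose, 1% DMSO · Times – 45 min room-temperature reaction, 5 min colour, 30 min stabiliser · Technique – Phosphate-binding colour reagent, absorbance read at 630 nm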
# DNMT1 block = inhibitors of human DNMT1. inhibition (reported as % activation of signal), % at 10 µM. hit rate 0.83% among 360,000. DNMT1 molecular beacon, Hinp1I cleavage, fluorescence. AID 588458; in the data active means inhibition above about 50%
# NadD inh = blocks S. aureus nicotinate mononucleotide adenylyltransferase; purified NadD enzyme, colorimetric absorbance read-out; inhibition, % at 20 µM; hit rate 0.78% among 360,000; in the data active means inhibition above about 26%
# Scp-1 conf = confirmation of human Scp-1 phosphatase inhibitors; shares compounds with Scp-1 inhibitor; recombinant SCP-1 catalytic domain, phosphate release, malachite green absorbance; inhibition, % at 20 µM; hit rate 61% among 2,500;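 further: plate controls were DMSO with enzyme for no effect and buffer wells lacking enzyme for full effect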
# MG interference = colorimetric interference in Scp-1 counter-screen. Colorimetric interference counterscreen, malachite green absorbance 630 nm. shares compounds with Scp-1 inhibitor. 2,500 tested, under 10 active. apparent inhibition (interference), % at 20 µM;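 further: compounds added after enzyme reaction finished so only phosphate colour detection is probed; plate controls were DMSO wells with completed Scp-1 reaction for no effect and substrate wells lacking enzyme for full effect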
# Scp-1 Tm shift = binds human Scp-1, shifting its melting temperature | shares compounds with Scp-1 inhibitor | Recombinant SCP1, Sypro Orange thermal shift Tm | thermal shift relative to vanadate control, % at 40 µM | hit rate 25% among 1,500 | AID 540329;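 active means substances whose mean melting-temperature shift, as a percentage of the reference inhibitor's shift, reaches about 5.3%, limit read from the data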;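 further: 0% = Tm of DMSO wells and 100% = Tm with sodium orthovanadate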
# Numbers without * were called inactive; / = no result shown. A selection: hits, their analogues and other compounds. The true share with any hit is near 2.4%.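 How the source made its calls, unless noted: active means inhibition of at least 30% at 20 µM; inactive means the rest.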
SMILES,LMPTP block,SUMO1 PPI mod,STEP inh,Scp-1 inhibitor,DNMT1 block,NadD inh,Scp-1 conf,MG interference,others
O=C(COc1ccc([N+](=O)[O-])cc1)Nc1ccc(C(=O)Nc2ccccc2C(=O)O)cc1,0,15,4,65*,-1,-2,77*,-3,Scp-1 Tm shift=7.5*
CCc1ccccc1NC(=O)CNC(=O)CCc1nc2sc3c(c2c(=O)[nH]1)CCCC3,10,9,7,70*,40,1,66*,-18,Scp-1 Tm shift=-3
Cc1cc(C)n(-c2ccc(C(=O)Nc3nc4ccccc4s3)cc2)n1,-2,6,-1,-2,-9,1,/,/,
Cn1c(SCC(=O)Nc2ncc(C(F)(F)F)cc2Cl)nnc1-c1ccc(Cl)cc1,-3,1,0,62*,0,0,19,2,
Cc1ccc(N=Nc2c(C)[nH]n(C(N)=S)c2=O)cc1,3,-26,2,-3,-1,6,/,/,
O=[N+]([O-])c1cc(S(=O)(=O)Nc2ccccc2)ccc1NCc1ccccc1,3,-17,-4,-5,-2,1,/,/,
CC1CCN(C(=O)CCc2ccc(S(=O)(=O)NC(C)C)cc2)CC1,-1,-2,-3,67*,-1,-2,-23,-21,
C=CCOc1c(Br)cc(/C=N/n2c(CC)n[nH]c2=S)cc1Br,1,4,2,72*,13,0,-17,-16,
Cc1cc(=O)[nH]c(SCC(=O)Nc2ccc(C(=O)O)cc2)n1,0,1,-1,-2,1,-1,/,/,
O=C(CNC(=O)C1CCCCC1)NCc1ccco1,0,0,-2,11,13,-2,/,/,
O=C(COc1ccc2ccccc2c1)NNC(=O)c1ccc([N+](=O)[O-])cc1,21,-9,14,54*,10,2,74*,-7,Scp-1 Tm shift=7.2*
O=C(CO)c1c[nH]c2ccccc12,0,-3,0,/,-6,6,/,/,
O=C(COC(=O)c1ccccc1NCCO)Nc1cccc(S(=O)(=O)NC2=NCCCCC2)c1,2,4,-1,58*,5,-2,48*,-11,Scp-1 Tm shift=-14
Cc1ccc(C)c(C(=O)Nc2ccncc2)c1,-3,1,0,78*,1,-1,-9,-10,
Cc1ccccc1/C=C/c1cccc[n+]1C,-1,-9,-1,93*,-2,9,-23,-20,
O=C(COC(=O)c1ccc(Cl)c(S(=O)(=O)N2CCCCC2)c1)NCc1ccco1,1,8,-3,71*,11,5,45*,-22,Scp-1 Tm shift=-10
Nc1ccc(-c2cnc[nH]2)cc1[N+](=O)[O-],1,-31,-1,-5,1,-12,/,/,
CC/C(=C\C(=O)c1cccnc1)Nc1ccc(C)c(C)c1,-2,-3,0,53*,0,1,-18,-15,
CCc1n[nH]c(=S)n1/N=C/c1cc(Br)c(O)c(OC)c1,-5,18,-3,1,1,-6,/,/,
Cc1csc(NC(=O)c2cc(C)nc3ccccc23)n1,-1,-4,-3,-5,-4,-6,/,/,
CCn1nc([N+](=O)[O-])c2c(-c3nc4ccccc4o3)c(N)n(CCCOC)c2c1=O,23,18,10,85*,35,-8,78*,-10,Scp-1 Tm shift=2
CC(C)OCCCN(C)C1CCN(S(=O)(=O)c2ccc(-c3ccc(=O)[nH]n3)s2)CC1,2,-19,-4,51*,-1,-3,-25,-20,
CCCCCC(=O)Nc1cccc(C2=NOC3(C2)C[C@@H](C(N)=O)N(C(=O)c2ccc(Cl)cc2)C3)c1 (stereo not given in full),0,0,-1,66*,1,1,-14,-16,
Cc1ccc([N+](=O)[O-])cc1N=Nc1c(C)[nH]n(C(N)=S)c1=O,0,-23,1,-7,0,6,/,/,
O=C(O)c1cccc(CN2C(=O)SC(Nc3cccc4ccccc34)C2=O)c1 (stereo not given),-1,-6,-4,-7,-3,3,/,/,
SMILES,LMPTP block,SUMO1 PPI mod,STEP inh,Scp-1 inhibitor,DNMT1 block,NadD inh,Scp-1 conf,MG interference,others
CCCCCCCCN1C(=O)[C@H](CC(=O)N2CCN(C(=O)C3CC3)CC2)C[C@@]2(C(=O)OC)CCCCC=C12,2,8,/,/,/,-6,/,/,
COc1ccc(N2CSC3=C(C#N)C(c4cccc(OC)c4OC)CC(=O)N3C2)cc1 (stereo not given),5,-8,1,52*,-12,12,/,/,
O=C(Cc1ccccc1)N/N=C/c1ccc(OCC(=O)Nc2ccccc2)cc1,1,6,-2,82*,-4,1,44*,-13,Scp-1 Tm shift=-16
CC1Cc2ccccc2N1C(=O)COC(=O)CCc1nc2ccccc2c(=O)[nH]1 (stereo not given),-1,-2,1,-1,-1,-1,/,/,
C[C@H](CO)N1C[C@H](C)[C@@H](CN(C)C(=O)Nc2ccccc2)Oc2ccc(NC(=O)c3ccncc3)cc2C1=O,0,-3,1,75*,11,8,18,-15,
O=C(NCCN1CCOCC1)C(=O)NCC1OCCCN1S(=O)(=O)c1cc(F)ccc1F (stereo not given),-2,1,-2,-8,0,-3,/,/,
CC1(C)OC(=O)C2=C(C[C@@H](CCC(F)(F)F)O[C@H]2c2ccc(F)cc2)O1,-1,5,-3,/,-1,-1,/,/,
C/C=C\C(=O)Nc1cccc(C2=NOC3(C2)C[C@@H](C(N)=O)N(C(=O)COc2ccc(Cl)cc2)C3)c1 (stereo not given in full),0,-5,2,0,-7,2,/,/,
COc1cc(Br)c(/C=C/c2ccc3cccc(O)c3n2)cc1OC,3,5,4,-10,-9,26,/,/,
Cc1cc2cc(CN3C(=O)c4ccccc4C3=O)ccc2n1C,19,-9,-1,-9,10,2,/,/,
COC(=O)c1ccccc1NC(=O)c1cc[n+](C)cc1,-2,-34,-3,51*,0,3,-12,-22,
CC1Cc2c([nH]c3ccccc23)C(=O)N1 (stereo not given),1,2,-2,-8,1,-5,/,/,
CCOC(=O)C1=C(c2ccccc2)N=c2s/c(=C\c3cc(OC)c(OC)c(OC)c3)c(=O)n2C1c1cccs1 (stereo not given),1,14,2,-8,1,1,/,/,
CCCCNC(=O)c1nc(-c2ccccc2)oc1-c1ccc(Cl)cc1,4,2,/,/,/,/,/,/,

# Screening results as filed in PubChem BioAssay.
